Test results: ChEMBL document CHEMBL1154351, “Aspergillusol A, an alpha-glucosidase inhibitor from the marine-derived fungus Aspergillus aculeatus” (J Nat Prod, 2009)
The source made the active and inactive calls. The calls are words filed in the database; no cut-off is given here.

Experiments:
HepG2 = assay: Cytotoxicity against human HepG2 cells after 4 days by MTT assay; assay type: functional, cell-based; details: HepG2, 96 h
Outline: (§1)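 MTT read-out of viability in human HepG2, HuCCA-1 and A549 cancer cell lines, with doxorubicin as reference drug; IC50 values determined.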

HL-60 = assay: Cytotoxicity against human HL60 cells by XTT assay; assay type: functional, cell-based
Outline: (§2)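 XTT read-out of viability in human MOLT-3 and HL-60 cell lines, with doxorubicin as reference drug; IC50 values determined.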

HuCC-A1 = assay: Cytotoxicity against HuCCa1 cells at 240 uM after 4 days by MTT assay; assay type: functional, cell-based; details: Homo sapiens
A549 [1] = assay: Cytotoxicity against human A549 cells at 240 uM after 4 days by MTT assay; assay type: functional, cell-based
[2] = Inhibition of Saccharomyces cerevisiae alpha-glucosidase assessed as p-nitrophenol release by colorimetry
Outline: (§3)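 Colorimetric assay with p-nitrophenyl α-D-glucoside substrate at 1.0 mM final. Enzyme at 0.1 U/mL final for S. cerevisiae α-glucosidase and 0.3 U/mL final for B. stearothermophilus α-glucosidase. Run in triplicate (n = 3), with 1-deoxynojirimycin as standard; IC50 determined.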

[3] = Inhibition of Bacillus stearothermophilus alpha-glucosidase assessed as p-nitrophenol release by colorimetry; design: species or system Geobacillus stearothermophilus; outline: as §3
Aromatase = target: T1, Aromatase (Homo sapiens, UniProt P11511); assay: Inhibition of aromatase
T1 sequence (P11511 whole entry): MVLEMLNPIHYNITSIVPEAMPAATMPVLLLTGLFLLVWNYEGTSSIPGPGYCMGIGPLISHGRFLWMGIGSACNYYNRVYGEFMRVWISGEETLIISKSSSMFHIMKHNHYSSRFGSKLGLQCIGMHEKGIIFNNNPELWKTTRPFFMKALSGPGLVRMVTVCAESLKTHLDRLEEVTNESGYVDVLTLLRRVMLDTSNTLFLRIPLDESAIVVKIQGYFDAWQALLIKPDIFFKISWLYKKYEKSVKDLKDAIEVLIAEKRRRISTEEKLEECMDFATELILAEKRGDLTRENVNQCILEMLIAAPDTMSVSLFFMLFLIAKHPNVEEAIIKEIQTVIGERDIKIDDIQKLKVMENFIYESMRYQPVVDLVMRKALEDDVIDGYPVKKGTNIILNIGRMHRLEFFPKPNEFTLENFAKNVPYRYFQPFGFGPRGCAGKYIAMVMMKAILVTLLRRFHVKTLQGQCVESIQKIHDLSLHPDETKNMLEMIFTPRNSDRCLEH

[4] = Cytotoxicity against HuCCa1 cells after 4 days by MTT assay; assay type: functional, cell-based; details: Homo sapiens, HuCC-A1, 96 h; outline: as §1
A549 [5] = assay: Cytotoxicity against human A549 cells after 4 days by MTT assay; assay type: functional, cell-based; details: A549, 96 h; outline: as §1
MOLT-3 = assay: Cytotoxicity against human MOLT3 cells by XTT assay; assay type: functional, cell-based; outline: as §2

IC50 [2] [µM]	IC50 [3] [µM]	IC50 (Aromatase) [µM]	SMILES	IC50 (HepG2) [µM]	IC50 (HL-60) [µM]	Activity (HuCC-A1)	Activity (A549 [1])	IC50 [4] [µM]	IC50 (A549 [5]) [µM]	IC50 (MOLT-3) [µM]
			O=C(OC[C@@H](OC(=O)c1ccccc1)[C@@H](COC(=O)c1ccccc1)OC(=O)c1ccccc1)c1ccccc1	29	44	inactive	inactive			
465	1060	> 100	O=C(OC[C@@H](O)[C@@H](O)COC(=O)/C(Cc1ccc(O)cc1)=N\O)/C(Cc1ccc(O)cc1)=N\O [ASPERGILLUSOL A]	> 105				50	74	19
			COc1cccc2c1C(=O)c1c(O)c3c(c(O)c1C2=O)C[C@@](O)(C(=O)CO)C[C@@H]3O[C@H]1C[C@H](N)[C@H](O)[C@H](C)O1 [DOXORUBICIN]	0.37				0.64		0.04
222	0.45		OC[C@H]1NC[C@H](O)[C@@H](O)[C@@H]1O [DUVOGLUSTAT]							
